{
  "source": "paper PMC12667952",
  "about": "(bioRxiv, 2025)",
  "key": {"CCI mice": {"test_system": "CCI mice", "test": "Cold allodynia", "type": "in vivo, mouse", "conditions": "control compound gabapentin 100 mg/kg, by 2-hour time point", "method_in_brief": "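CCI mice tested 14 days after surgery. […] Acetone-evoked cold allodynia scored before surgery, at t = 0 before dosing, and at 0.5, 1, 1.5, 2, 4 and 6 h. Expressed as % of maximal possible responses. Two-way ANOVA with Dunnett's test versus vehicle.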"}, "hGlyT2^W215F [1]": {"target": "T1, hGlyT2^W215F (Homo sapiens, UniProt Q9Y345, W215F)", "T1 sequence (Q9Y345 1-797 W215F)": "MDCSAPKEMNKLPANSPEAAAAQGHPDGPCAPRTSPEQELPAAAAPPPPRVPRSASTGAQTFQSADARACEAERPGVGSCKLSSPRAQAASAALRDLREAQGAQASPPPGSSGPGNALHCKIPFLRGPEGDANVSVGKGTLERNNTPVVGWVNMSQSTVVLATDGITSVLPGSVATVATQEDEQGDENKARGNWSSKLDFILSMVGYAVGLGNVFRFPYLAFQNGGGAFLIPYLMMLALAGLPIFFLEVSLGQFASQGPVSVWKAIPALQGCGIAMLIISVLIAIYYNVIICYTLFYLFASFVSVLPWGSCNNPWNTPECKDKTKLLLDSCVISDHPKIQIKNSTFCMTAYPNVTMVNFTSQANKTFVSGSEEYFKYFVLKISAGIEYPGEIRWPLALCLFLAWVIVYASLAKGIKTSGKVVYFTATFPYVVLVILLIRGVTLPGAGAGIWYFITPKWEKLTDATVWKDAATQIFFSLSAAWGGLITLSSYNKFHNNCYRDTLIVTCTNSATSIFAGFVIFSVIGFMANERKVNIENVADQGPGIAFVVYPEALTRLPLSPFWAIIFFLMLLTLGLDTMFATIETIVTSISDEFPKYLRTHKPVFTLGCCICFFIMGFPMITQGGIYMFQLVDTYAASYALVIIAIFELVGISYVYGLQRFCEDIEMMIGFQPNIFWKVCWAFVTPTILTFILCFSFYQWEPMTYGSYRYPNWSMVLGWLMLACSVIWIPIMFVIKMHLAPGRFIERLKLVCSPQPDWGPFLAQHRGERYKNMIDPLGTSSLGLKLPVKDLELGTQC", "test": "Reversibility", "type": "cell-based"}, "mice [2]": {"test_system": "mice", "conditions": "50 mg/kg; cited from earlier work"}, "[3]": {"conditions": "cited from earlier work"}, "hGlyT2^WT [4]": {"target": "T2, hGlyT2^WT (Homo sapiens, UniProt Q9Y345)", "T2 sequence (Q9Y345 1-797)": "T1 sequence (Q9Y345 1-797 W215F) with F215W", "type": "cell-based"}, "hGlyT2^D633E [5]": {"target": "T3, hGlyT2^D633E (Homo sapiens, UniProt Q9Y345, D633E)", "T3 sequence (Q9Y345 1-797 D633E)": "T1 sequence (Q9Y345 1-797 W215F) with F215W, D633E", "type": "cell-based"}, "hGlyT2^WT [6]": {"target": "T2, hGlyT2^WT", "test": "Reversibility", "type": "cell-based", "method_in_brief": "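Xenopus oocytes injected with 20 ng hGlyT2 WT cRNA and held 3–6 days at 18 °C. Glycine currents recorded by two-electrode voltage clamp at −60 mV. Test compound applied at a single concentration (10 μM maximum), then washed out. Recovery of 30 µM glycine-evoked currents followed to 30 min, normalised to pre-inhibitor current. n ≥ 5 from at least two frogs.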"}, "hGlyT2^WT [7]": {"target": "T2, hGlyT2^WT", "test": "Sodium dependence of inhibition of glycine transport currents", "type": "cell-based", "conditions": "IC50 at 100 mM Na+, 100 mM Na+, 300 μM glycine"}, "hGlyT2^W215F [8]": {"target": "T1, hGlyT2^W215F", "type": "cell-based"}, "mice [9]": {"test_system": "mice", "conditions": "50 mg/kg; cited from earlier work", "remark": "listed apart in the source"}, "hGlyT2^D633E [10]": {"target": "T3, hGlyT2^D633E", "test": "Reversibility", "type": "cell-based"}, "C57BL/6J mice": {"test_system": "C57BL/6J mice", "test": "Conditioned place preference", "type": "in vivo, mouse", "conditions": "10 mg/kg, i.p., positive control"}, "GlyT2": {"test_system": "GlyT2", "conditions": "read-out: IC50 for GlyT2; cited from earlier work"}},
  "note": "Where a chain is given by its changes, count along the chain named. Like-named read-outs stand apart in the source and are kept apart here.",
  "data": [
    {"smiles": "NCC1(CC(=O)O)CCCCC1", "note": "[Gabapentin, reference compound]", "values": [
      {"measurement": "Peak reduction of response rate to acetone stimulus", "setting": "CCI mice", "result": 75, "unit": "%"}
    ]},
    {"smiles": "COc1cc(C(=O)NCC2(N(C)C)CCCC2)cc(OC)c1OCc1ccccc1", "note": "[ORG25543, 4-(benzyloxy)-N-{[1-(dimethylamino)cyclopentyl]methyl}-3,5-dimethoxybenzamide, reference compound]", "values": [
      {"measurement": "Washout of inhibitor from hGlyT2^W215F", "setting": "hGlyT2^W215F [1]", "result": "significantly increased the rate of ORG25543 washout"},
      {"measurement": "Side effects coinciding with analgesic dose", "setting": "mice [2]", "result": "near-complete loss of rotarod performance, seizures and in one case, lethality"},
      {"measurement": "Effects on inflammatory and acute nociceptive pain thresholds", "setting": "[3]", "result": "no effects"},
      {"measurement": "IC50", "setting": "hGlyT2^WT [4]", "result": 11.4, "unit": "nM"},
      {"measurement": "Reduction in potency of inhibition, D633E versus WT", "setting": "hGlyT2^D633E [5]", "result": "~ 14 fold"},
      {"measurement": "Glycine currents restored, of pre-inhibitor levels", "setting": "hGlyT2^WT [6]; after 30 minutes washout", "result": 12.5, "unit": "%"},
      {"measurement": "Reversibility of inhibition (recovery of glycine-induced currents)", "setting": "hGlyT2^WT [6]; washout, hGlyT2^WT", "result": "minimal restoration of glycine-induced currents 30-minutes post-ORG25543"},
      {"measurement": "IC50", "setting": "hGlyT2^WT [7]", "result": 17.6, "unit": "nM"},
      {"measurement": "Decrease in potency of inhibition, W215F versus WT", "setting": "hGlyT2^W215F [8]", "result": "~three-fold"},
      {"measurement": "Mechanical allodynia", "setting": "mice [9]", "result": "reversed mechanical allodynia"},
      {"measurement": "Washout of inhibitor from hGlyT2^D633E", "setting": "hGlyT2^D633E [10]", "result": "recovery from ORG25543 within five minutes"}
    ]},
    {"smiles": "CN1CC[C@]23c4c5ccc(O)c4O[C@H]2[C@@H](O)C=C[C@H]3[C@H]1C5", "note": "[morphine, reference compound]", "values": [
      {"measurement": "Preference for the paired chamber", "setting": "C57BL/6J mice", "result": "significant increase in preference for the paired chamber"}
    ]},
    {"smiles": "CCCCCCCC/C=C\\CCCCCCCC(=O)N[C@H](CCCCN)C(=O)O", "note": "[oleoyl-D-lysine]", "values": [
      {"measurement": "Effects on inflammatory and acute nociceptive pain thresholds", "setting": "[3]", "result": "no effects"}
    ]},
    {"smiles": "CCCCOc1c(OC)cc(C(=O)NCC2(N(C)C)CCOCC2)cc1OC", "note": "[opiranserin]", "values": [
      {"measurement": "IC50", "setting": "GlyT2", "result": 860, "unit": "nM"}
    ]}
  ]
}
